# Data from PubChem BioAssay.
# A number with no mark means an inactive call. Results filed as inconclusive are left out. Calls of active or inactive are those of the source.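 The calls were made as follows, unless noted: active = inhibition over a set limit, the all-compound mean plus 3 SD, in both replicate runs; inconclusive = over that limit in just one replicate run; inactive = at or under that limit in both runs.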
# Experiments:
# [1] = OD615 S. cerevisiae growth inhibition, permissive medium, pilot counter-assay, permissive growth control for S. cerevisiae lifespan shortening project (AID 705;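 active = growth inhibition above 25% in both replicates, a cutoff set 3 SD above the mean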); conditions: OD615, 24 h, at 10 µM, active compounds read high
# Outline: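 System: S. cerevisiae with engineered DeaD lifespan system / Measured by: absorbance (optical density) at 615 nm / Read-out: reduction in yeast growth (OD615) / Times: 4 h cell pre-growth, 24 h exposure at 30 °C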
# [2] = Restrictive medium S. cerevisiae growth inhibition, OD615, pilot screen of yeast lifespan reduction project, restrictive growth control (AID 706;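 active = growth inhibition above a set limit, 3 SD over mean compound inhibition, in both replicates, cut at about 43% in these data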;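 also: modified DeaD lifespan yeast strain shifted to restrictive glucose medium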); conditions: OD615, 48 h, at 10 µM, active compounds read high
# Outline: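 System: Engineered S. cerevisiae DeaD strain | Buffer or medium: Glucose-based CSMM-D restrictive medium | Schedule: 4 h pre-incubation, 48 h exposure at 30 °C | Technique: Optical density at 615 nm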
# [3] = viability gain of MRP-1-high H69AR cells under doxorubicin, pilot screen, MRP-1 activator project, CellTiter-Glo, duplicate (AID 807;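 active = viability increase at or above a cutoff of the median across tested compounds plus 3 SD, cut at about 8.5% in these data, passing the limit was not always enough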;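 also: compound pretreatment 18-22 h then 72 h combined with doxorubicin; 0% = doxorubicin alone and 100% = vehicle without doxorubicin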); conditions: H69AR viability with doxorubicin, CellTiter-Glo luminescence; at 10 µM; active compounds read high
# [4] = growth suppression of beta-catenin knockout HCT116, pilot screen, human colon tumor cells (AID 823;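 active = cell viability at or below a set limit in both duplicate runs, the limit being the all-compound median minus 4 SD, cut at about 23% in these data, passing the limit was not always enough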;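 also: 0% = wells killed by 20 µM Hyamine and 100% = untreated DMSO cell wells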); conditions: CellTiter-Glo, 60 h, at 10 µM, active compounds read low
# [5] = growth suppression of PTEN-deleted HCT116, pilot screen, cell-based, HCT116 clonal line, CellTiter-Glo (AID 824;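 active = viability at or below 27.92% in each of two runs, the all-compound median minus 4 SD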;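 also: 0% = 20 µM Hyamine control and 100% = vehicle cell control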); conditions: 60 h, at 10 µM, active compounds read low
# [6] = inhibitors of the yeast RAM network, pilot screen, dse1pr::URA3 reporter, 5-FOA selection (AID 869);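 also: 0% = DMSO wells with no growth and 100% = 10 µM 1-NA-PP1 with full growth; RAM network block rescues cells from 5-FOA so hits raise OD615 growth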; conditions: S. cerevisiae dse1pr::URA3 5-FOA growth, OD615, 2 d; at 10 µM; active compounds read high; strain carries analog-sensitive mutant Cbk1 kinase
# [7] = RAM signaling pathway blockade in yeast – S. cerevisiae, Pdr1DBD-CYC8 efflux-inhibited sensitized strain, primary screen (AID 1298;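 active = RAM network inhibition above 8.4% in each of two replicates, 3 SD over the compound average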;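 also: 0% = DMSO untreated cells without growth and 100% = 10 µM 1-NA-PP1 full growth; higher means more yeast growth rescued from 5-FOA killing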); conditions: S. cerevisiae cbk1-as DSE1-URA3 strain, 5-FOA growth OD615, 2 d; at 50 µM; active compounds read high
Structure (SMILES),growth inhibition [1],growth inhibition [2],viability increase [3],viability [4],viability [5],inhibition [6],RAM network inhibition [7]
O=C(CCS(=O)(=O)c1cccc2nonc12)N1CCCc2ccccc21,-10.4%,-22.1%,-4.61%,92.8%,92.9%,2.08%,8.49%
Cc1cccc(-c2nc(CS(=O)CC(=O)NC3CCCC3)c(C)o2)c1 (stereo unspecified),6.19%,1.96%,-3.32%,94.5%,91.7%,3.42%,4.67%
Cc1cc(C)c(C)c(OCC(=O)NCCN(C)C)c1,-11.6%,-3.56%,-1.08%,91%,91.3%,0.79%,0.26%
Fc1cccc(Cl)c1CSc1nnnn1-c1ccc2c(c1)OCO2,3.1%,17.6%,-5.87%,55.7%,46.4%,1.1%,10.2%
CSCC[C@@H](C(=O)Nc1ccc2c(c1)OCCO2)N1Cc2ccccc2C1=O,3.3%,1.73%,-2.91%,99.3%,92.3%,0.83%,4.13%
OC(COc1cccc2ccccc12)CN1CCN(c2ccccn2)CC1 (stereo unspecified),-5.36%,1.3%,-2.34%,84.9%,81.7%,0.445%,2.59%
FC(F)C(F)(F)C1=CC(c2ccccc2)=NCCN1,-9.88%,-17.6%,-1.16%,96.7%,85.5%,1.59%,2.09%
O=C(Nc1cccc(Br)c1)c1cc2ccccc2o1,-5.65%,-7.8%,-5%,65.5%,64.3%,0.03%,3.48%
c1ccc2c(c1)nc1n2CCN1CCNC1CCCCC1,-11.4%,-11.7%,-1.96%,94.2%,98.6%,0.065%,1.2%
Nc1ccc(OCc2ccccc2)cc1,-14.4%,-9.93%,-4.17%,98.7%,89.4%,1.9%,5.27%
CCCc1nc(N)nc2c1C(=O)CC(C)(C)C2,-15.1%,3.37%,-1.08%,89.4%,87.6%,1.54%,0.27%
COc1ccc(CSc2nnnn2Cc2ccccc2)cc1OC,0.115%,1.64%,-0.65%,87.3%,84.4%,0.785%,1.87%
C=CCSc1nnc(CSc2nc3sc4c(c3c(=O)[nH]2)CCCC4)n1-c1ccccc1,9.19%,37.7%,0.54%,93.2%,91.2%,1.42%,11%
CN(CCc1ccccn1)C(=O)Nc1ccc(F)cc1,-7.65%,-14.7%,-1.63%,108%,98%,0.71%,5.39%
CCCCNc1ncnc2c1cnn2-c1ccc(Cl)cc1,-7.84%,-18.1%,-6.6%,17.3% (active),20.4% (active),0.835%,5.62%
O=C(NCCc1csc(-c2cccnc2)n1)c1cccs1,1.53%,4.78%,-0.87%,103%,106%,1.27%,0.68%
O=C1CCC(C(=O)N(c2ccccc2)C2(C(=O)NC3CCCCC3)CCCCC2)N1 (stereo unspecified),1.54%,2.4%,-0.07%,94.3%,97.2%,0.505%,1.6%
Cc1ccc(C)c(C(=O)COC(=O)c2ccc(Br)o2)c1,-12.9%,-17.1%,-0.26%,94.2%,86.2%,0.38%,1.4%
COC(=O)Cn1c(CN2CCN(c3ccc(F)cc3)CC2)nc2c1c(=O)n(C)c(=O)n2C,-1.31%,-4.9%,-0.86%,85.1%,86.2%,2.88%,1.93%
CCN1CCN(C(c2cccs2)C(C)NC(=O)C(C)C)CC1 (stereo unspecified),-3.71%,2.65%,-2.01%,98%,92.2%,-0.3%,3.86%
O=C(CS(=O)(=O)c1cn(Cc2ccccc2Cl)c2ccccc12)N1CCOCC1,-3.44%,2.78%,-4.39%,79%,76%,3.23%,5.08%
O=C(Cn1cc2c(n1)CCCC2)N1CCCc2ccccc21,1.09%,4.04%,-1.6%,98.6%,100%,0.85%,1.48%
O=C(Oc1ccccc1)c1cccc(N2C(=O)CCC2=O)c1,-1.76%,0.85%,-1.06%,105%,105%,1.27%,1.74%
CCN(CC)CCCNC(=O)c1cc2c(-c3ccc(Cl)cc3)nn(C)c2s1,0.63%,17.3%,-8.12%,1.68% (active),1.82% (active),-0.18%,-0.36%

Structure (SMILES),growth inhibition [1],growth inhibition [2],viability increase [3],viability [4],viability [5],inhibition [6],RAM network inhibition [7]
O=C1c2ccccc2C(=O)N1Cc1nc2ccccc2c(=O)n1CCCn1ccnc1,-3.57%,0.74%,-1.98%,96.3%,101%,0.915%,4.3%
CCOC(=O)c1csc(NC(=O)C(C)(C)C)n1,-6.04%,-0.045%,2.71%,105%,98.8%,0.48%,-1.57%
C=C1c2cc(CC)ccc2NC(=O)N1c1ccc(C)cc1,-6.46%,-2.23%,3.36%,97.9%,101%,0.37%,0.61%
O=C(CSc1nnc2scc(-c3ccccc3)n12)c1ccc2c(c1)OCCO2,1.86%,0.4%,-2.27%,99.5%,93.1%,3.66%,7.73%
COC(=O)C1C2C=CC3(CN(c4ccc(Cl)c(F)c4)C(=O)C13)O2 (stereo unspecified),-5.96%,0.405%,-1.28%,94.6%,91.8%,1.67%,2.93%
CCCn1c(CN2CCCCC2C)nc2c1c(=O)n(C)c(=O)n2C (stereo unspecified),-7.96%,-3.75%,-0.39%,88.7%,83.9%,1.64%,8.45%
COC(=O)C1CCN(C(=O)c2ccc(Cl)c(S(=O)(=O)NCc3cccnc3)c2)CC1,-4.88%,-18.5%,0.87%,101%,102%,1.32%,2.3%
O=C(NC1CCN(Cc2ccccc2)CC1)C1CCN(c2nnc(-n3cccc3)s2)CC1,3.62%,-0.61%,-2.59%,82.2%,79.3%,0.53%,2.35%
CCCCCn1c(SCc2cccc(C)c2)nc2c1c(=O)[nH]c(=O)n2C,-12.8%,-18.8%,-7.54%,70.1%,66.4%,1.67%,5.94%
O=C(c1ccccc1)c1cccc(NC(=O)c2ccco2)c1,-8.52%,-5.33%,-3.35%,92.5%,96.3%,-0.895%,-0.72%
Cc1cc(C(=O)NCc2ccc3c(c2)OCO3)n(-c2ccccc2)n1,-8.49%,-5.84%,-0.01%,92.2%,96.3%,0.985%,4.44%
CCSc1nnc(Cn2c(=O)sc3ccccc32)n1-c1ccccc1C,-2.14%,-4.08%,-1.61%,93.9%,89.7%,1.61%,8.51%
Cc1cc(NC(=O)CSc2cn(C)c3ccccc23)no1,-8.73%,4.95%,-2.87%,97.6%,99.1%,0.48%,1.44%
CCN1CCN(CC(=O)Nc2ccc(C)cc2C)C(=O)C1=O,2.74%,-6.08%,-0.23%,98%,97%,1.74%,-0.71%
N#CC1=C(c2ccccc2)N=P(N2CCOCC2)(N2CCOCC2)N=C1N1CCOCC1,-6.26%,-16.2%,0.57%,103%,107%,1.39%,0.33%
O=C(CCCCn1c(=O)[nH]c2ccccc2c1=O)N1CCN(c2ncccn2)CC1,-13.4%,-20.2%,-1.54%,104%,105%,0.76%,0.58%
COc1ccc(N2Cc3cccc(C(=O)NC(C)CCc4ccco4)c3C2=O)cc1 (stereo unspecified),-3.44%,-3.73%,3.67%,95.3%,95.3%,1.92%,7.29%
CCCc1cc(C(=O)Nc2sc(C)c(CC)c2C#N)no1,-6.42%,-11.2%,2.26%,102%,101%,1.42%,0.53%
Cc1ccc2oc(=O)c3cnn(CC(=O)N4CCN(c5ccccn5)CC4)c3c2c1,-7.07%,-17.7%,-1.28%,91.8%,87.6%,1.41%,-0.31%
Cc1nc2ccccc2n1-c1ccccc1,-0.46%,10.2%,0.08%,89.1%,96.4%,0.185%,4.25%
CC1COC2C(O1)N(S(C)(=O)=O)CCN2S(C)(=O)=O (stereo unspecified),-7.71%,-12.4%,0.34%,99.3%,101%,0.68%,2.6%
CCOC(=O)c1sc(NC(=O)c2cc(S(=O)(=O)N3CCOCC3)ccc2C)nc1C,-4.69%,-10.3%,-2.11%,92.3%,86.6%,0.57%,6.77%
COc1cc(NS(=O)(=O)c2ccc(NC(=O)C34CC5CC(CC(C5)C3)C4)cc2)ncn1,-0.475%,-24.6%,-1.47%,98.1%,91.9%,2.73%,8.43%
COc1cc(NC(=O)c2cc(-c3cccc(O)c3)on2)cc(OC)c1OC,-13.9%,3.45%,-6.05%,89.8%,75.3%,4.79%,6.05%
